# dFosB act: mouse delta FosB homodimer activation; purified delta FosB, TAMRA-CDK5 oligo fluorescence polarization; percent of positive-control signal above neutral wells; activation, % at 25 µM; actives 0.99% (n = 340,000);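 active = mean activation above about 17%, with every replicate also reaching it, limit read from the data, passing the limit was not always enough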
# VIM-2 inh: inhibitors of Pseudomonas aeruginosa VIM-2 metallo-beta-lactamase; purified VIM-2, nitrocefin hydrolysis, epi-absorbance fluorescence; inhibition, % at 5.6 µM; actives 0.89% (n = 290,000); AID 1527;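 active = inhibition above the mean of all tested compounds plus 3 SD, cutoff set per screening run, cut at about 7.5% in these data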;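 note: red hydrolysis product quenches plate fluorescence so inhibitors raise well fluorescence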
# IMP-1 inh-1: inhibitors of Pseudomonas aeruginosa IMP-1 metallo-beta-lactamase | purified IMP-1, nitrocefin hydrolysis, epi-absorbance fluorescence | inhibition, % at 5.6 µM | actives 0.45% (n = 290,000) | AID 1556;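 active = inhibition above the mean plus 3 SD of all compounds in the same screening run, cut at about 4.5% in these data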
#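 Material – recombinant IMP-1 enzyme, purified · Amount – IMP-1 0.2 nM before substrate addition · Medium – HEPES buffer pH 7.1 with ZnSO4 and Brij 35 · Timing – 25 °C, 15 min preincubation, 25 min reaction · Measured by – plate fluorescence quenching by hydrolysis product, ex 480/em 530 nm · Read-out – percent enzyme inhibition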
# m5-HT2A agonist: activates the mouse 5-HT2A serotonin receptor; P35363; CHO-K1 mHTR2A beta-arrestin complementation, luminescence; percent of 30 µM serotonin response; activation, % at 7.6 µM; actives 0.66% (n = 360,000);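 active = activation above a run cutoff, the mean activation of all tested compounds plus 3 SD, cut at about 14% in these data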
# IMP-1 inh-2: blocks IMP-1 metallo-beta-lactamase in VIM-2 selectivity screen | AID 1856 | purified IMP-1, nitrocefin hydrolysis, epi-absorbance fluorescence | 1,300 tested, under 10 active | shares compounds with VIM-2 inh | inhibition, % at 5.6 µM; call rule not given here
# VIM-2 FRET inh: VIM-2 FRET inhibition, artifact counter-screen | inhibition, % at 5.6 µM | shares compounds with VIM-2 inh | purified VIM-2, CCF2 FRET substrate hydrolysis | actives 23% (n = 1,300);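 active = inhibition above the mean of all tested compounds plus 3 SD, cut at about 19% in these data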
# TEM-1 inh: blocks E. coli TEM-1 beta-lactamase in VIM-2 selectivity screen; shares compounds with VIM-2 inh; Purified TEM-1, nitrocefin hydrolysis, epi-absorbance fluorescence; inhibition, % at 5.6 µM; actives 3% (n = 1,300); AID 1866;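 active = inhibition above that campaign's mean inhibition plus 3 SD, cut at about 0.46% in these data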
# Target sequence (P62593 whole entry, looked up): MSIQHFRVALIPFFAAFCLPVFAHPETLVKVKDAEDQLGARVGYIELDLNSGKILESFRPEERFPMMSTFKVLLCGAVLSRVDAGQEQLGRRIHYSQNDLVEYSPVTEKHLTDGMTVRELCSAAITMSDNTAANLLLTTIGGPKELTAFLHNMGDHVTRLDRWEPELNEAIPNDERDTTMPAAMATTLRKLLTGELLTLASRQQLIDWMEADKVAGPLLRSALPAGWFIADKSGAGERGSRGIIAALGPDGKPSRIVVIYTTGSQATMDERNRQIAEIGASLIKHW
# VIM-2 inh conf: confirmation of P. aeruginosa VIM-2 metallo-beta-lactamase inhibitors. purified VIM-2, nitrocefin hydrolysis, epi-absorbance. inhibition, % at 5.6 µM. shares compounds with VIM-2 inh. actives 96% (n = 1,300);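 active = inhibition of the VIM-2 beta-lactamase enzyme above about 11% from the earlier first-round screen, limit read from the data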
# A number is an active result; – = inactive; · = not tested or not shown. In the library only some 2.5% were active in any assay of this set; here they are far more common.
SMILES,dFosB act,VIM-2 inh,IMP-1 inh-1,m5-HT2A agonist,IMP-1 inh-2,VIM-2 FRET inh,TEM-1 inh,VIM-2 inh conf
Cc1nc(N2CCOCC2)c2oc3ccccc3c2n1,–,19,–,–,–,–,–,34
NC(=O)c1ccc(SCC(=O)OCC(=O)NCC2CCCCC2)c([N+](=O)[O-])c1,–,·,·,–,·,·,·,·
CCN(CC)CCNc1cc(C)c(C#N)c2nc3ccccc3n12,–,22,–,–,–,–,–,37
Cc1c(O[C@@H]2O[C@H](CO)[C@@H](O)[C@H](O)[C@H]2O)ccc2c1oc(=O)c1ccccc12,–,25,–,–,–,–,–,35
CNC(=O)CN(c1ccc(C23CC4CC(CC(C4)C2)C3)cc1)S(C)(=O)=O,–,–,–,–,·,·,·,·
CC(=O)N/N=C/c1cc(C(C)(C)C)cc(/C=N/NC(C)=O)c1O,–,39,–,–,–,–,–,55
Cc1nc(Nc2ccncc2)c2oc3ccccc3c2n1,–,45,–,–,–,–,–,57
Cc1ccc(Cn2ncc3c(NN)ncnc32)cc1,–,41,–,–,–,–,–,58
CCCn1c(=S)[nH]c2cc(OC)c(OC)cc2c1=O,–,–,–,–,·,·,·,·
CCOC(=O)c1cnc2c(C(F)(F)F)cccc2c1N1CCN(C)CC1,–,–,–,–,·,·,·,·
Cc1ccc(/C=C/S(=O)(=O)NCC(=O)OCC(=O)Nc2c(F)cccc2F)cc1,–,·,·,–,·,·,·,·
COc1ccccc1NCc1nnc(-c2ccccc2)o1,–,–,–,–,·,·,·,·
COC(=O)c1ccc(NC(=O)CCc2nnc3ccc(N4CCC5(CC4)OCCO5)nn23)cc1,–,–,–,–,·,·,·,·
Cc1ccc2oc(=O)c3cc(C(=O)NCCCN4CCN(C)CC4)sc3c2c1,–,13.4,–,–,–,–,–,19.8
O=C(NC1CCCC1)c1ccc(Cn2c(=O)[nH]c3ccsc3c2=O)cc1,–,–,–,–,·,·,·,·
Cc1cc(=O)oc2c(C)c(OCC(=O)NC3CCN(Cc4ccccc4)CC3)ccc12,–,13,–,–,–,–,–,21
CCOc1ccc(NC(=O)CCN2CCN(S(=O)(=O)c3ccc(F)cc3)CC2)cc1,–,–,–,–,·,·,·,·
CSCCC(NC(=O)c1ccccc1Cl)C(=O)NCCOc1ccc(C)cc1 (stereo not drawn),·,·,·,–,·,·,·,·
O=C(C(=O)N1CCC(c2ccccc2)CC1)c1ccc(F)c(F)c1,·,·,·,–,·,·,·,·
CCc1cc(=O)oc2cc(C)cc(OCC(=O)NCCCn3ccnc3)c12,–,51,–,–,–,–,–,61
Cc1cc(NCCCCO)n2c(nc3ccccc32)c1C#N,–,19,–,–,–,–,–,40
CCN(CC)CCCNc1cc(C(F)(F)F)c(C#N)c2nc3ccccc3n12,–,29,–,–,–,–,–,41
CCOC(=O)c1cnc2c(C(F)(F)F)cccc2c1NCCCN1CCOCC1,–,20.4,–,–,–,–,–,27.2
COc1cnc(-c2ccccn2)nc1Oc1ccc(F)cc1F,–,18,–,–,–,–,–,29
COc1cccc(-c2cnc3c(NC(C)=O)cc(-c4ccc(C(=O)N5CCOCC5)cc4)cn23)c1,·,·,·,–,·,·,·,·
SMILES,dFosB act,VIM-2 inh,IMP-1 inh-1,m5-HT2A agonist,IMP-1 inh-2,VIM-2 FRET inh,TEM-1 inh,VIM-2 inh conf
CC(=O)c1sc(NC(=O)CSCc2c(C)noc2C)nc1-c1ccccc1,–,·,·,–,·,·,·,·
CCN1C(=O)CC(NCc2ccc3c(c2)OCO3)C1=O (stereo not drawn),–,–,–,–,·,·,·,·
Cc1ccccc1OCC(=O)NNC(=O)Cn1[nH]c(=O)c2ccccc2c1=O,–,·,·,–,·,·,·,·
Cc1ccc(Nc2c3c(nc4ncnn24)CCC3)cc1,–,17,–,–,–,–,–,24
Cc1ccc(C)n1CCN1CCN(C(=O)CSc2nc3ccccc3nc2N2CCOCC2)CC1,–,16,–,–,–,–,–,15
Cc1nnc(SCC(=O)Nc2sc3c(c2C(N)=O)CCC(C)C3)[nH]c1=O (stereo not drawn),–,·,·,–,·,·,·,·
Cc1cc(OCC(=O)NCc2cccnc2)c2c(C)c(C)c(=O)oc2c1,–,22,–,–,–,–,–,31

# Assay outcomes as filed in PubChem.
